Converted amounts (≈) assume the structure as drawn.
Assays:
Assay type in all cases: functional
[1] = tested on: Aspergillus flavus; experiment: Antifungal activity against Aspergillus flavus MTCC 277 at 100 ug/ml after 48 hrs by agar well diffusion method; conditions: MTCC 277, 48 h, read-out: IZ
In short: (§1)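 Test samples and DMSO controls incubated at 27 °C for 48 h. Inhibition zone diameter measured in mm. Three to four replicates per treatment.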

[2] = tested on: Aspergillus niger; experiment: Antifungal activity against Aspergillus niger MTCC 344 at 100 ug/ml after 48 hrs by agar well diffusion method; conditions: MTCC 344, 48 h, read-out: IZ; in short: as §1
[3] = tested on: Saccharomyces cerevisiae; experiment: Antifungal activity against Saccharomyces cerevisiae MTCC 36 at 100 ug/ml after 48 hrs by agar well diffusion method; conditions: MTCC 36, 48 h, read-out: IZ; in short: as §1
[4] = tested on: Diutina rugosa; experiment: Antifungal activity against Candida rugosa NCIM 3462 at 100 ug/ml after 48 hrs by agar well diffusion method; conditions: NCIM 3462, 48 h, read-out: IZ; in short: as §1
[5] = tested on: Candida albicans; experiment: Antifungal activity against Candida albicans MTCC 227 at 100 ug/ml after 48 hrs by agar well diffusion method; conditions: MTCC 227, 48 h, read-out: IZ; in short: as §1
[6] = tested on: Klebsiella pneumoniae; experiment: Antibacterial activity against Klebsiella pneumoniae MTCC 618 by broth dilution method
In short: (§2)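 Broth dilution per NCCL standards; all phosphorus ylides and conjugated alkynes tested in vitro.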

[7] = tested on: Pseudomonas aeruginosa; experiment: Antibacterial activity against Pseudomonas aeruginosa MTCC 741 by broth dilution method; in short: as §2
[8] = tested on: Escherichia coli; experiment: Antibacterial activity against Escherichia coli MTCC 443 by broth dilution method; in short: as §2
[9] = tested on: Staphylococcus epidermidis; experiment: Antibacterial activity against Staphylococcus epidermidis MTCC 435 by broth dilution method; in short: as §2
[10] = tested on: Staphylococcus aureus; experiment: Antibacterial activity against Staphylococcus aureus MTCC 96 by broth dilution method; in short: as §2
[11] = tested on: Bacillus subtilis; experiment: Antibacterial activity against Bacillus subtilis MTCC 441 by broth dilution method; in short: as §2
[12] = tested on: Aspergillus flavus; experiment: Antifungal activity against Aspergillus flavus MTCC 277 at 50 ug/ml after 48 hrs by agar well diffusion method; conditions: MTCC 277, 48 h, read-out: IZ; in short: as §1
[13] = tested on: Aspergillus niger; experiment: Antifungal activity against Aspergillus niger MTCC 344 at 50 ug/ml after 48 hrs by agar well diffusion method; conditions: MTCC 344, 48 h, read-out: IZ; in short: as §1
[14] = tested on: Saccharomyces cerevisiae; experiment: Antifungal activity against Saccharomyces cerevisiae MTCC 36 at 50 ug/ml after 48 hrs by agar well diffusion method; conditions: MTCC 36, 48 h, read-out: IZ; in short: as §1
[15] = tested on: Diutina rugosa; experiment: Antifungal activity against Candida rugosa NCIM 3462 at 50 ug/ml after 48 hrs by agar well diffusion method; conditions: NCIM 3462, 48 h, read-out: IZ; in short: as §1
[16] = tested on: Candida albicans; experiment: Antifungal activity against Candida albicans MTCC 227 at 50 ug/ml after 48 hrs by agar well diffusion method; conditions: MTCC 227, 48 h, read-out: IZ; in short: as §1

Row | MIC [6] | MIC [7] | MIC [8] | MIC [9] | MIC [10] | MIC [11] | Compound | zone of inhibition at 100 µg/mL [1] | zone of inhibition at 100 µg/mL [2] | zone of inhibition at 100 µg/mL [3] | zone of inhibition at 100 µg/mL [4] | zone of inhibition at 100 µg/mL [5] | zone of inhibition at 50 µg/mL [12] | zone of inhibition at 50 µg/mL [13] | zone of inhibition at 50 µg/mL [14] | zone of inhibition at 50 µg/mL [15] | zone of inhibition at 50 µg/mL [16]
1 | > 150 µg/mL | > 150 µg/mL | > 150 µg/mL | > 150 µg/mL | > 150 µg/mL | > 150 µg/mL | Cc1ccccc1C(=O)C(C#N)=P(c1ccccc1)(c1ccccc1)c1ccccc1 | 0 mm | 0 mm | 0 mm | 0 mm | 0 mm |  |  |  |  | 
2 | 3.12 µg/mL (≈ 19.2 µM) | 0.78 µg/mL (≈ 4.8 µM) | 100 µg/mL (≈ 615 µM) | 6.25 µg/mL (≈ 38.4 µM) | 1.56 µg/mL (≈ 9.6 µM) | 1.56 µg/mL (≈ 9.6 µM) | N#CC#Cc1ccc(Cl)nc1 | 47 mm | 43 mm | 10 mm | 28 mm | 40 mm | 44 mm | 39 mm | 0 mm | 33 mm | 35 mm
3 | > 150 µg/mL | > 150 µg/mL | > 150 µg/mL | > 150 µg/mL | > 150 µg/mL | > 150 µg/mL | CCOC(=O)C(C(=O)c1ccccc1C)=P(c1ccccc1)(c1ccccc1)c1ccccc1 | 0 mm | 0 mm | 0 mm | 0 mm | 0 mm |  |  |  |  | 
4 | > 150 µg/mL | > 150 µg/mL | > 150 µg/mL | > 150 µg/mL | > 150 µg/mL | > 150 µg/mL | CCOC(=O)C(C(=O)c1cccnc1Cl)=P(c1ccccc1)(c1ccccc1)c1ccccc1 | 0 mm | 0 mm | 0 mm | 0 mm | 0 mm |  |  |  |  | 
5 | > 150 µg/mL | > 150 µg/mL | > 150 µg/mL | > 150 µg/mL | > 150 µg/mL | > 150 µg/mL | CC(C)(C)C(=O)C(C#N)=P(c1ccccc1)(c1ccccc1)c1ccccc1 | 0 mm | 0 mm | 0 mm | 0 mm | 0 mm |  |  |  |  | 
6 | > 150 µg/mL | > 150 µg/mL | > 150 µg/mL | > 150 µg/mL | > 150 µg/mL | > 150 µg/mL | CCOC(=O)C(C(=O)c1ccco1)=P(c1ccccc1)(c1ccccc1)c1ccccc1 | 0 mm | 0 mm | 0 mm | 0 mm | 0 mm |  |  |  |  | 
7 | > 150 µg/mL | > 150 µg/mL | > 150 µg/mL | > 150 µg/mL | > 150 µg/mL | > 150 µg/mL | CCOC(=O)C(C(=O)c1cc(F)c(Cl)nc1Cl)=P(c1ccccc1)(c1ccccc1)c1ccccc1 | 0 mm | 0 mm | 0 mm | 0 mm | 0 mm |  |  |  |  | 
8 | 6.25 µg/mL (≈ 18.7 µM) | 12.5 µg/mL (≈ 37.4 µM) | 12.5 µg/mL (≈ 37.4 µM) | 3.12 µg/mL (≈ 9.35 µM) | 1.56 µg/mL (≈ 4.67 µM) | 1.56 µg/mL (≈ 4.67 µM) | CC1(C)S[C@@H]2[C@H](NC(=O)Cc3ccccc3)C(=O)N2[C@H]1C(=O)O [PENICILLIN G] |  |  |  |  |  |  |  |  |  | 
9 | > 150 µg/mL | > 150 µg/mL | > 150 µg/mL | > 150 µg/mL | > 150 µg/mL | > 150 µg/mL | CCOC(=O)C(C(=O)c1ccc(Cl)nc1)=P(c1ccccc1)(c1ccccc1)c1ccccc1 | 0 mm | 0 mm | 0 mm | 0 mm | 0 mm |  |  |  |  | 

Continued, molecule first:

Row | Compound | MIC [6] | MIC [7] | MIC [8] | MIC [9] | MIC [10] | MIC [11] | zone of inhibition at 100 µg/mL [1] | zone of inhibition at 100 µg/mL [2] | zone of inhibition at 100 µg/mL [3] | zone of inhibition at 100 µg/mL [4] | zone of inhibition at 100 µg/mL [5] | zone of inhibition at 50 µg/mL [12] | zone of inhibition at 50 µg/mL [13] | zone of inhibition at 50 µg/mL [14] | zone of inhibition at 50 µg/mL [15] | zone of inhibition at 50 µg/mL [16]
10 | N#CC#Cc1cccnc1Cl | 12.5 µg/mL (≈ 76.9 µM) | 0.78 µg/mL (≈ 4.8 µM) | 100 µg/mL (≈ 615 µM) | 50 µg/mL (≈ 308 µM) | 6.25 µg/mL (≈ 38.4 µM) | 3.12 µg/mL (≈ 19.2 µM) | 39 mm | 30 mm | 11 mm | 29 mm | 28 mm | 35 mm | 26 mm | 0 mm | 23 mm | 23 mm
11 | CN[C@@H]1[C@H](O[C@H]2[C@H](O[C@H]3[C@H](O)[C@@H](O)[C@H](N=C(N)N)[C@@H](O)[C@@H]3N=C(N)N)O[C@@H](C)[C@]2(O)C=O)O[C@@H](CO)[C@H](O)[C@H]1O [STREPTOMYCIN] | 3.12 µg/mL (≈ 5.37 µM) | 1.56 µg/mL (≈ 2.69 µM) | 6.25 µg/mL (≈ 10.7 µM) | 3.12 µg/mL (≈ 5.37 µM) | 6.25 µg/mL (≈ 10.7 µM) | 6.25 µg/mL (≈ 10.7 µM) |  |  |  |  |  |  |  |  |  | 
12 | CCOC(=O)C(C(=O)C(C)(C)C)=P(c1ccccc1)(c1ccccc1)c1ccccc1 | > 150 µg/mL | > 150 µg/mL | > 150 µg/mL | > 150 µg/mL | > 150 µg/mL | > 150 µg/mL | 0 mm | 0 mm | 0 mm | 0 mm | 0 mm |  |  |  |  | 
13 | CC(C)OC(=O)C(C(=O)c1ccc(Cl)nc1)=P(c1ccccc1)(c1ccccc1)c1ccccc1 | > 150 µg/mL | > 150 µg/mL | > 150 µg/mL | > 150 µg/mL | > 150 µg/mL | > 150 µg/mL | 0 mm | 0 mm | 0 mm | 0 mm | 0 mm |  |  |  |  | 
14 | N#CC(C(=O)c1ccc(Cl)nc1)=P(c1ccccc1)(c1ccccc1)c1ccccc1 | > 150 µg/mL | > 150 µg/mL | > 150 µg/mL | > 150 µg/mL | > 150 µg/mL | > 150 µg/mL | 0 mm | 0 mm | 0 mm | 0 mm | 0 mm |  |  |  |  | 
15 | C[C@@H]1[C@H](O)[C@@H](C)/C=C/C=C/C=C/C=C/C=C/C=C/C=C/[C@H](O[C@@H]2O[C@H](C)[C@@H](O)[C@H](N)[C@@H]2O)C[C@@H]2O[C@](O)(C[C@@H](O)C[C@@H](O)[C@H](O)CC[C@@H](O)C[C@@H](O)CC(=O)O[C@H]1C)C[C@H](O)[C@H]2C(=O)O [AMPHOTERICIN B] |  |  |  |  |  |  |  |  |  |  |  | 25 mm | 25 mm | 22 mm | 21 mm | 23.5 mm
16 | N#CC(C(=O)c1ccco1)=P(c1ccccc1)(c1ccccc1)c1ccccc1 | > 150 µg/mL | > 150 µg/mL | > 150 µg/mL | > 150 µg/mL | > 150 µg/mL | > 150 µg/mL | 0 mm | 0 mm | 0 mm | 0 mm | 0 mm |  |  |  |  | 
17 | CC(C)OC(=O)C(C(=O)c1cc(F)c(Cl)nc1Cl)=P(c1ccccc1)(c1ccccc1)c1ccccc1 | > 150 µg/mL | > 150 µg/mL | > 150 µg/mL | > 150 µg/mL | > 150 µg/mL | > 150 µg/mL | 0 mm | 0 mm | 0 mm | 0 mm | 0 mm |  |  |  |  | 
18 | CC(C)OC(=O)C(C(=O)c1ccco1)=P(c1ccccc1)(c1ccccc1)c1ccccc1 | > 150 µg/mL | > 150 µg/mL | > 150 µg/mL | > 150 µg/mL | > 150 µg/mL | > 150 µg/mL | 0 mm | 0 mm | 0 mm | 0 mm | 0 mm |  |  |  |  | 
19 | N#CC(C(=O)c1cc(F)c(Cl)nc1Cl)=P(c1ccccc1)(c1ccccc1)c1ccccc1 | > 150 µg/mL | > 150 µg/mL | > 150 µg/mL | > 150 µg/mL | > 150 µg/mL | > 150 µg/mL | 0 mm | 0 mm | 0 mm | 0 mm | 0 mm |  |  |  |  | 
20 | N#CC(C(=O)c1cccnc1Cl)=P(c1ccccc1)(c1ccccc1)c1ccccc1 | > 150 µg/mL | > 150 µg/mL | > 150 µg/mL | > 150 µg/mL | > 150 µg/mL | > 150 µg/mL | 0 mm | 0 mm | 0 mm | 0 mm | 0 mm |  |  |  |  | 
21 | CC(C)OC(=O)C(C(=O)C(C)(C)C)=P(c1ccccc1)(c1ccccc1)c1ccccc1 | > 150 µg/mL | > 150 µg/mL | > 150 µg/mL | > 150 µg/mL | > 150 µg/mL | > 150 µg/mL | 0 mm | 0 mm | 0 mm | 0 mm | 0 mm |  |  |  |  | 

Reference: ChEMBL document CHEMBL2424522, “Demonic axe-like conjugated alkynes in combating microbes” (2013)
